Experimental findings from ChEMBL document CHEMBL4011662 (J Med Chem, 2017) are described below.

Holding throughout (type): cell-based
Assay [1] addresses T1, Probable G-protein coupled receptor 34 (Homo sapiens, UniProt Q9UPC5). The experiment in a line: Intrinsic activity at human GPR34 expressed in HEK293 cells co-transfected with AP-TGFalpha/chimeric Galphaq/i1 assessed as induction of AP-TGFalpha release after 1 hr relative to O-(Hydroxy(((2R,3R)-2-(((3-(2-((3-phenoxybenzyl)oxy)phenyl)- propanoyl)oxy)methyl)tetrahydro-2H-pyran-3-yl)oxy)phosphoryl)- L-serine.

The target of assay [2] is T1, Probable G-protein coupled receptor 34. The experiment in a line: Agonist activity at human GPR34 expressed in HEK293 cells co-transfected with AP-TGFalpha/chimeric Galphaq/i1 assessed as induction of AP-TGFalpha release after 1 hr. Conditions: read-out: EC50. In a few lines: (§1)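 HEK293A cells transiently co-transfected with AP-TGFα, chimeric Gαq/i1 and GPR34 (human for line 1, mouse for line 3) or empty vector (mock). After 24 h, cells were suspended in HBSS with 5 mM HEPES pH 7.4 and preincubated 30 min with 10 μM (final) Ki16425. Compounds in HBSS with 0.01% fatty acid-free BSA were added for 1 h at 37 °C. AP activity in medium and on cells was read as OD405 with p-NPP after 1 h at room temperature.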

Assay [3] deals with Probable G-protein coupled receptor 34 (Mus musculus) (UniProt Q9R1K6). The assay is described as follows: Intrinsic activity at mouse GPR34 expressed in HEK293 cells co-transfected with AP-TGFalpha/chimeric […] assessed as induction of ectodomain shedding of membrane bound AP-TGFalpha after 1 hr relative to O-(Hydroxy(((2R,3R)-2-(((3-(2-((3-phenoxybenzyl)oxy)phenyl)- propanoyl)oxy)methyl)tetrahydro-2H-pyran-3-yl)oxy)phosphoryl)- L-serine. An outline of the steps: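 Relative intrinsic activity (RIA) was Emax/EC50 relative to that of a positive control agonist, whose RIA is defined as 1. Emax and EC50 came from sigmoid fits of receptor-specific AP-TGFα release in the HEK293A shedding assay, with human GPR34 for line 5 and mouse GPR34 for line 6, after 1 h at 37 °C.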

Assay [4] addresses Probable G-protein coupled receptor 34 (Mus musculus, UniProt Q9R1K6). The experiment in a line: Agonist activity at mouse GPR34 expressed in HEK293 cells co-transfected with AP-TGFalpha/chimeric Galphaq/i1 assessed as induction of ectodomain shedding of membrane bound AP-TGFalpha after 1 hr. In a few lines:
as §1

In assay [5] the target is Probable G-protein coupled receptor 34 (Mus musculus) (UniProt Q9R1K6). The assay is described as follows: Agonist activity at mouse GPR34 expressed in HEK293 cells co-transfected with AP-TGFalpha/chimeric Galphaq/i1 assessed as induction of ectodomain shedding of membrane bound AP-TGFalpha after 1 hr relative to control. An outline of the steps:
(§2)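 Same AP-TGFα shedding set-up in HEK293A (human GPR34 for line 2, mouse for line 4). Release was the %AP-TGFα in medium minus vehicle, then minus the mock-transfected response. Emax (% AP-TGFα release) and LogEC50 came from four-parameter sigmoid fits of plateau or semiplateau curves, as mean ± SEM of n independent experiments.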

The target in assay [6] is T1, Probable G-protein coupled receptor 34. The assay is described as follows: Agonist activity at human GPR34 expressed in HEK293 cells co-transfected with AP-TGFalpha/chimeric Galphaq/i1 assessed as induction of AP-TGFalpha release after 1 hr relative to control. In a few lines:
as §2

T1 sequence (Q9UPC5 whole entry): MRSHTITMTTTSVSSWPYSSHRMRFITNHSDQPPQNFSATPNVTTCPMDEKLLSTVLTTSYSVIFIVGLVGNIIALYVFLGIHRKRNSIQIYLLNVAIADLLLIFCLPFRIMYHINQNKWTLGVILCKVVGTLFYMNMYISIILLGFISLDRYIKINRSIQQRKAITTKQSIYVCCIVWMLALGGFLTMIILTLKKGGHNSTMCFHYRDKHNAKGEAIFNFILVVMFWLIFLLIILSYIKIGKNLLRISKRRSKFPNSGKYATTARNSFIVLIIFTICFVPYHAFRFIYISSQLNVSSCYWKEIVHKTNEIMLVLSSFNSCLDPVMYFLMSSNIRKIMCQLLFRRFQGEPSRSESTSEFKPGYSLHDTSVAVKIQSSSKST
Chain of Probable G-protein coupled receptor 34 (Mus musculus) (Q9R1K6 whole entry, the tested form may be a part): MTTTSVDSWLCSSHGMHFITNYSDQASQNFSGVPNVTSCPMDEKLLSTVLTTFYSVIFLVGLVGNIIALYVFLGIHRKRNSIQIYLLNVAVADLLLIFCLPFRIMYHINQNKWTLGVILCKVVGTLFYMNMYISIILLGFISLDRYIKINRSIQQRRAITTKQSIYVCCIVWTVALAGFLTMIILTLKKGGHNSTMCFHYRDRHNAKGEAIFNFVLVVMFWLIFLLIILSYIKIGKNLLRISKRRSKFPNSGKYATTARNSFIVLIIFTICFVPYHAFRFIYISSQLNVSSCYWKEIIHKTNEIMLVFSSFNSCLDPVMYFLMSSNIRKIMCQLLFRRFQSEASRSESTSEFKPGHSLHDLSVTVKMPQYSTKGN
Chain of Probable G-protein coupled receptor 34 (Mus musculus, UniProt Q9R1K6) (Q9R1K6 whole entry, the tested form may be a part): as above

Turning to `N[C@@H](COP(=O)(O)OCCCOC(=O)CCc1ccccc1OCc1cccc(Oc2ccc(-c3ccc(-c4ccccc4)cc3)cc2)c1)C(=O)O`, the Intrinsic activity in assay [1] worked out at 3.2; in assay [3], 4.3. In addition, the EC50 in assay [2] amounted to 41 nM; in assay [4], 18 nM. Further, the figures for the maximal effect (Emax) in assay [5] and in assay [6] were 11.6% and 17%, respectively.

As a reminder, the EC50 is the concentration giving half of the maximal effect. One may read the Emax as the maximal effect, on the per cent scale that the assay sets.
